Converted amounts (≈) assume the structure as drawn.
Tested on: Mycobacterium tuberculosis variant bovis
Assay: Antimycobacterial activity against Mycobacterium bovis AN5 expressing luciferase assessed as growth inhibition after 6 days by luminometry
Type: functional
Conditions: AN5, 144 h
Summary of the method: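 Strains carried pSMT1 luxAB reporter plasmid. DMSO stocks 10 mM, serially diluted in 7H9 + 10% FCS, triplicate wells. Filtered bacterial suspension at 50 000 RLU/mL. Luminescence read after 6 days using 1% n-decanal substrate. […] Growth temperatures: M.tb 37 °C; M. avium and M. bovis 39 °C.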

Structure (SMILES)	MIC
CC(C)(C)C1CCc2ncc3c(c2C1)C(=O)C1=C(C3=O)C2CCC1C2 (centres undefined)	0.78 µM (≈ 0.262 µg/mL)
CCOC(=O)C1CCc2ncc3c(c2C1)C(=O)C1=C(C3=O)C2CCC1C2 (centres undefined)	0.09 µM (≈ 0.0316 µg/mL)
CCOC(=O)C1CCc2ncc3c(c2C1)C(=O)C1=C(C3=O)C2CCC1CC2 (centres undefined)	0.57 µM (≈ 0.208 µg/mL)
NNC(=O)c1ccncc1 [ISONIAZID]	0.08 µM (≈ 0.011 µg/mL)
